Results collected from several papers.
Compare with care: the assays were run in different laboratories.
Cell line: NCI-H226
Effect on: cell growth or viability

Structure (SMILES)	technique	concentration	time	measurement	value
O=C1NCCc2[nH]c(-c3ccncc3)cc21	–	–	–	IC50	> 10 µM
COc1ccc(-c2ccc(-c3ccc(C(=N)N)nc3)s2)cc1Cl	SRB	–	–	GI50	1.92 µM
NC(=O)c1cc(Cl)ccc1NC(=O)COc1ccccc1	SRB	–	–	GI50	> 100 µM
O=c1[nH]cc(S(=O)(=O)Nc2cccc(-c3nnc(-c4cccc(Cl)c4)o3)c2)c(=O)[nH]1	MTT	–	24 h	IC50	7.7 µM
c1ccc2cc(Cn3cc[n+](Cc4ccc5ccccc5c4)c3)ccc2c1	SRB	–	–	TGI	14.3 µM
COc1ccc(C(=O)/C=C/c2cccc(Cl)c2)cc1S(N)(=O)=O	SRB	–	48 h	GI50	2.8 µM
CCCc1n(Cc2ccc3ccccc3n2)cc[n+]1Cc1ccc2ccccc2n1	SRB	–	–	TGI	34.8 µM
S=C([S][Au-][P+](CCCCCC[P+]([Au-][S]C(=S)n1cccn1)(c1ccccc1)c1ccccc1)(c1ccccc1)c1ccccc1)n1cccn1	SRB	–	–	GI50	6.63 µM
c1ccc(-c2n(Cc3ccc4ccccc4c3)cc[n+]2Cc2ccc3ccccc3c2)cc1	SRB	–	–	TGI	2.97 µM
COc1ccc(C(=O)/C=C/c2cccc(Br)c2)cc1S(N)(=O)=O	SRB	10 µM	–	inhibition	83%
CCCCC/C=C/C(=O)CCc1ccc(O)c(OC)c1	SRB	–	–	IC50	18 µM
COc1ccc(C(=O)/C=C/c2cc3c(cc2Br)OCO3)cc1S(N)(=O)=O	SRB	–	48 h	GI50	2.8 µM
COc1ccc(-c2ccc(-c3ccc(C(=N)N)nc3)s2)cc1	SRB	–	–	GI50	1.81 µM
COc1ccc(C(=O)/C=C/c2ccc(Cl)c(Cl)c2)cc1S(N)(=O)=O	SRB	–	48 h	GI50	3 µM
CCCCC[C@H](O)CC(=O)CCc1ccc(O)c(OC)c1	SRB	–	–	IC50	145 µM
CCc1n(Cc2ccc3ccccc3n2)cc[n+]1Cc1ccc2ccccc2c1	SRB	–	–	TGI	4.87 µM
COc1ccc(C(=O)/C=C/c2cccc3ccccc23)cc1S(N)(=O)=O	SRB	–	48 h	GI50	3.1 µM
